Results published in PMC8861878 (The Journal of pharmacy and pharmacology, 2020).
Several values for one entry are separate records, joined by “and”; a condition that tells them apart may be missing. Equal values may be shown once.

Assays:
[1] = molecular target: CYP2E1 (Homo sapiens, UniProt P05181); assay: Inhibition of CYP2E1; assay type: in vitro ADME; settings: isobavachin 1, 10, 100 μM; substrate chlorzoxazone (200 μM)
Procedure, shortened: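 Recombinant human CYPs (CYP1A2 and 3A4 at 0.05 mg/ml; CYP2C8 and 2E1 at 0.1 mg/ml) with probe substrate in Tris-HCl 50 mM pH 7.4, MgCl2 5 mM and NADPH 1 mM at 37 °C for 60 min. Run without (control) or with test compound at 1, 10 or 100 μM. Acetonitrile stop; metabolite by UHPLC-TQD-MS; activity versus control, triplicate.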

[2] = Mono-oxidation of isobavachin by pooled HLM, enzyme kinetics; assay type: in vitro ADME, human
[3] = test system: expressed UGT enzymes; assay: Reaction phenotyping with expressed UGT enzymes; assay type: in vitro ADME, human; settings: isobavachin at 10 μM (Figure S4B)
[4] = Mono-oxidation of isobavachin by MLM, enzyme kinetics; assay type: in vitro ADME, mice
[5] = molecular target: T1, UGT1A1 (Homo sapiens, UniProt P22309); assay: Glucuronidation of isobavachin by recombinant UGT1A1, enzyme kinetics; assay type: in vitro ADME; settings: formation of G1, substrate inhibition model
T1 sequence (P22309 26-533): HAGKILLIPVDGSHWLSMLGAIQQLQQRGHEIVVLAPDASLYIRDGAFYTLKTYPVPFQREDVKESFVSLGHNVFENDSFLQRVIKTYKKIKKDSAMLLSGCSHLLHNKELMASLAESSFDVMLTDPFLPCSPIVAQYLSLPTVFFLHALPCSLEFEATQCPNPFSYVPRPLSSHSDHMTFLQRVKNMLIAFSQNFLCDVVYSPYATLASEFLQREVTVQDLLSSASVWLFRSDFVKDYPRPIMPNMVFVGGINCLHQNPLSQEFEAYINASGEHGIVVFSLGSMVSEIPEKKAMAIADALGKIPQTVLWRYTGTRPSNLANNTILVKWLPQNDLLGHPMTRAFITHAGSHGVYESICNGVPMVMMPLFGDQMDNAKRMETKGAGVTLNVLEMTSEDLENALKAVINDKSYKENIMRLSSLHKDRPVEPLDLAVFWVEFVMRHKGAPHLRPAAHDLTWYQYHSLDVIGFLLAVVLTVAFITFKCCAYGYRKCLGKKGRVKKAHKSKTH

[6] = molecular target: T2, CYP2B6 (Homo sapiens, UniProt P20813); assay: Inhibition of CYP2B6; assay type: in vitro ADME
T2 sequence (P20813 1-491): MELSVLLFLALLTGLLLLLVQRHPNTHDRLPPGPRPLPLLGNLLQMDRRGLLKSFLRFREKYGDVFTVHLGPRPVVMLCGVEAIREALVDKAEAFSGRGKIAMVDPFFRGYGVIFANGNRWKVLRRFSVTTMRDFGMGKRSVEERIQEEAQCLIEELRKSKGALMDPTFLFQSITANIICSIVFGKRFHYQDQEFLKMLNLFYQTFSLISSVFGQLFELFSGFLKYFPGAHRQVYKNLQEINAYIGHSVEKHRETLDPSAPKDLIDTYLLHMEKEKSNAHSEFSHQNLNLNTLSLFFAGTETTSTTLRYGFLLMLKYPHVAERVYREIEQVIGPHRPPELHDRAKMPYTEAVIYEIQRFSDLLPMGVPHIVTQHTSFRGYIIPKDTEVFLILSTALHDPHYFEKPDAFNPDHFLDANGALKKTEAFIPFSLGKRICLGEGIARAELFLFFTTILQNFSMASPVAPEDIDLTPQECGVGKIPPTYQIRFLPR

[7] = molecular target: T3, UGT1A7 (Homo sapiens, UniProt Q9HAW7); assay: Glucuronidation of isobavachin by recombinant UGT1A7, enzyme kinetics; assay type: in vitro ADME; settings: formation of G1, substrate inhibition model
T3 sequence (Q9HAW7 26-530): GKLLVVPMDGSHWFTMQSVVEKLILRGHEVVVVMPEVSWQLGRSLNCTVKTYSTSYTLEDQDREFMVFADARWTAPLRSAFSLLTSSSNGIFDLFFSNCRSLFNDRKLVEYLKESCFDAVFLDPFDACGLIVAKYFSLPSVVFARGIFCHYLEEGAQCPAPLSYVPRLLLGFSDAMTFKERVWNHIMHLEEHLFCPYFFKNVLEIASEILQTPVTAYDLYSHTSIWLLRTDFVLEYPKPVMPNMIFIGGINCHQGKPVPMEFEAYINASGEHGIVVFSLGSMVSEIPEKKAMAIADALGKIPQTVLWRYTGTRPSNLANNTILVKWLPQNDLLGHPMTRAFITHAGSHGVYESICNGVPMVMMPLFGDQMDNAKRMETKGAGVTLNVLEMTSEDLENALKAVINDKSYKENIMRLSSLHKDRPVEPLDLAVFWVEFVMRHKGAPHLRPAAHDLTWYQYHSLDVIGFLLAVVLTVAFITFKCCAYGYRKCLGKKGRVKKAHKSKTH

[8] = molecular target: T4, UGT1A9 (Homo sapiens, UniProt O60656); assay: Glucuronidation of isobavachin by recombinant UGT1A9, enzyme kinetics; assay type: in vitro ADME; settings: formation of G1, substrate inhibition model
T4 sequence (O60656 26-530): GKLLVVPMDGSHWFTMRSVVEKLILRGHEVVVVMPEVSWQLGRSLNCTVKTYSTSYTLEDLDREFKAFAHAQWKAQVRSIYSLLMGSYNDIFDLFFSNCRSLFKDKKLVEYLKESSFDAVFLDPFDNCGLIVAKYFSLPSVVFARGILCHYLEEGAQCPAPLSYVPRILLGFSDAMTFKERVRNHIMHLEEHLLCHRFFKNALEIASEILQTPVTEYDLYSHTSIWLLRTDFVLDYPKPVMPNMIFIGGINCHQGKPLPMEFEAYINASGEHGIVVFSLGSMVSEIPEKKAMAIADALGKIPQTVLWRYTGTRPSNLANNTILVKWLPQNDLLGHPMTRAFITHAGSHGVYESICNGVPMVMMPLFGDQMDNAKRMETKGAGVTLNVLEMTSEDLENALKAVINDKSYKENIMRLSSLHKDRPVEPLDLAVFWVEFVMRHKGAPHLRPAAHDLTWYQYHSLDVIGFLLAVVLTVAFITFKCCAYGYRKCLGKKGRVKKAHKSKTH

[9] = molecular target: T1, UGT1A1; assay: Inhibition of UGT1A1; assay type: in vitro ADME
[10] = based on the smallest AIC and SC values

Chain of CYP2E1 (P05181 whole entry): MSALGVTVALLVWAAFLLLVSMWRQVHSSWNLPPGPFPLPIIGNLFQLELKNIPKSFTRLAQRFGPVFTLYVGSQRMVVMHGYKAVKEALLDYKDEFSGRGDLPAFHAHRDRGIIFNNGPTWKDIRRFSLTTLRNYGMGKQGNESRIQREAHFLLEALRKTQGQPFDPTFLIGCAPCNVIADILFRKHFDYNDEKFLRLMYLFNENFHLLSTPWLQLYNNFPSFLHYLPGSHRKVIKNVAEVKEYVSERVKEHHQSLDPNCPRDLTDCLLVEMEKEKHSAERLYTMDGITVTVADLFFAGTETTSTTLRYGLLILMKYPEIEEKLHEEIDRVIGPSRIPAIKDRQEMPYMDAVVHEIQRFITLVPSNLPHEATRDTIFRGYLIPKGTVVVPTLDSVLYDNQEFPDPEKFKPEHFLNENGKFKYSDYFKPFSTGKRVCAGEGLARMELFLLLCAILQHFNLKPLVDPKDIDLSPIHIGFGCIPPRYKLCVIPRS

Structure (SMILES): CC(C)=CCc1c(O)ccc2c1O[C@H](c1ccc(O)cc1)CC2=O [isobavachin]
- inhibitory effects [1]: negligible or weak
- CLint (CLmax) ([2]; formation of M1, substrate inhibition model): 59.81 μl/min per mg and 59.81 ± 21.18 μl/min per mg
- CLint (CLmax) ([2]; formation of M2, Michaelis–Menten model): 5.53 ± 0.93 μl/min per mg
- UGT enzymes involved in glucuronidation [3]: UGT1A1, 1A6, 1A7, 1A8, 1A9 and 2B4 have an important role in glucuronidation reaction
- CLint (CLmax) ([4]; formation of M1, Michaelis–Menten model): 35.46 μl/min per mg and 35.46 ± 5.98 μl/min per mg
- CLint (CLmax) ([4]; formation of M2, substrate inhibition model): 64.32 μl/min per mg and 64.32 ± 17.18 μl/min per mg
- CLint (CLmax) ([4]; formation of M3, substrate inhibition model): 47.43 μl/min per mg and 47.43 ± 7.99 μl/min per mg
- Ki ([5]; substrate inhibition constant): 40.82 ± 9.70 µM
- Vmax [5]: 7735.0 ± 1186.0 pmol/min per mg
- IC50 [6]: 5 ± 0.48 µM
- residual activities ([6]; 10 μM isobavachin): 30.86 % of the negative control
- Ki ([6]; substrate bupropion, competitive model (not selected)): 0.35 ± 0.11 µM
- Ki ([6]; substrate bupropion, mixed-type model (not selected)): 1.46 ± 0.62 µM
- Ki ([6]; substrate bupropion, non-competitive model (selected, smallest AIC and SC)): 1.93 ± 0.18 µM
- Inhibition type [6, 10]: non-competitive inhibition mode
- α ([6]; substrate bupropion, mixed-type model): 1.49 ± 0.92
- Ki ([7]; substrate inhibition constant): 27.54 ± 5.39 µM
- CLint (CLmax) [7]: 109.18 ± 24.17 μl/min per mg
- Vmax [7]: 3593.00 ± 487.20 pmol/min per mg
- Ki ([8]; substrate inhibition constant): 38.39 ± 8.88 µM
- CLint (CLmax) [8]: 202.62 ± 48.80 μl/min per mg
- Vmax [8]: 3167.00 ± 426.4 pmol/min per mg
- IC50 [9]: 1.53 ± 0.39 µM
- residual activities ([9]; 10 μM isobavachin): 4.58 % of the negative control
- Ki ([9]; Ki, substrate estradiol, competitive model (selected, smallest AIC and SC)): 3.05 ± 0.41 µM
- Inhibition type [9, 10]: competitive inhibition
- α ([9]; substrate estradiol, mixed-type model): 8.01 ± 2.56
